Assay outcomes: PubChem, Broad Institute
The list is not random: actives were taken first. Their share in the collection is about 1.1%.
Keap1 Nrf2 FP: inhibitors of human Keap1-Nrf2 protein-protein interaction; inhibition, % at 9.4 µM; hit rate 0.15% among 340,000; AID 504523; Keap1 Kelch-Nrf2 peptide fluorescence polarization, 1536-well; in the data active = inhibition above about 12%; inconclusive = no clear call, values can overlap the other calls; inactive = below about 7.3%;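 also: human Keap1 Kelch domain with fluorescein labeled Nrf2 9mer peptide probe; 0% = neutral control wells and 100% = peptide positive control; higher means more block of Keap1 binding to Nrf2 peptide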
Target sequence (Q14145 whole entry, looked up, the tested form may be a part): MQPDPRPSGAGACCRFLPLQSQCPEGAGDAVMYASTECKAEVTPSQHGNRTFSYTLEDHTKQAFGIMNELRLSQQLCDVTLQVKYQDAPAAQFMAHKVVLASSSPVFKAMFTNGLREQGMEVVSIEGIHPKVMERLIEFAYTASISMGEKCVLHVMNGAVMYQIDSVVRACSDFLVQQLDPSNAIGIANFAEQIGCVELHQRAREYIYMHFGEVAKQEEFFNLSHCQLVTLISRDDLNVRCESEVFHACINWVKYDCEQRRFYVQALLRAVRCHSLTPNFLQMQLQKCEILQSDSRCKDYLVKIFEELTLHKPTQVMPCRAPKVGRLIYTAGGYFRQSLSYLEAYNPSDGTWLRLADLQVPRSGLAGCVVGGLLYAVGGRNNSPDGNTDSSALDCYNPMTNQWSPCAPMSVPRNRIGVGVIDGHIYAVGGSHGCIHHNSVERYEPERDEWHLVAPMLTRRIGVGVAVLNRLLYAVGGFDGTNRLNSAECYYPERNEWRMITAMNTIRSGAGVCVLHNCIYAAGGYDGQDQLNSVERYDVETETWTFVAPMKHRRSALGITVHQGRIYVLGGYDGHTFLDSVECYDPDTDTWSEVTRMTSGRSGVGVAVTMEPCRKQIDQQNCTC
miR-122 sensor: blocks miR-122 activity in Huh7 sensor cells; Huh7 miR-122 Renilla luciferase sensor, 48 h; neutral wells = 0, positive control = 100; activation (reporter increase), % at 12.5 µM; hit rate 0.3% among 340,000;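 active = mean replicate activation score at least 90 and every replicate individually at or above 90; inconclusive = only one of the two criteria met; inactive = neither criterion met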;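 also: higher luciferase means less miR-122 activity so hits act as miR-122 inhibitors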
CAL PDZ FP-1: blocks peptide binding to the human CAL PDZ domain. Q9HD26. purified CAL PDZ, TMR-peptide fluorescence polarization, 1 h. inhibition, % at 24.9 µM. hit rate 0.92% among 300,000. AID 602252;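 active = mean inhibition of at least 30% with at least half of replicates also reaching 30%; inconclusive = no clear call, values can overlap the other calls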;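 also: 0% = DMSO neutral control and 100% = excess unlabeled competitor peptide PRC23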
LANA DNA inh: KSHV C-LANA DNA binding inhibition | MBP-C-LANA/FAM-LBS DNA binding, fluorescence polarization | inhibition, % at 9 µM | hit rate 0.078% among 340,000 | AID 504423;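 active = highest replicate inhibition at or above 60% at 9 µM, even if other replicates fall short; inactive = all replicates below 60% inhibition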;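 also: 0% = neutral control wells and 100% = 4 µM acridine orange control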
CAL PDZ FP-2: blocks peptide binding to human CAL PDZ domain | inhibition, % at 20 µM | hit rate 0.02% among 330,000 | purified CAL PDZ, TMR-peptide fluorescence polarization, 1 h | Q9HD26;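 active = highest replicate inhibition of at least 40%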;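 also: plate controls were DMSO neutral control wells for no effect and unlabeled competitor peptide control wells for full effect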
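material = purified tagged CAL PDZ domain construct (CerCALP) | buffer or medium = sodium phosphate/NaCl buffer pH 7.4 with TCEP, IgG, Thesit | reagent = TMR-labelled reporter peptide T*-PRC34 bound in PDZ groove | incubation = 1 h room-temperature incubation prior to read | measured by = fluorescence polarization (mP) | evaluation = percent inhibition from loss of millipolarization | control set = unlabelled peptide and DMSO controls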
The depositor's hits bear a star; ? = inconclusive; . = no result shown; [ ] = another dose, or the depositor's remark.

SMILES	Keap1 Nrf2 FP	miR-122 sensor	CAL PDZ FP-1	LANA DNA inh	CAL PDZ FP-2
COc1ccccc1CNC(=O)CC1Sc2ccccc2NC1=O (configuration not stated)	2	1	62*	1	0
COc1cccc(N2CCN(CC(=O)NCc3ccccc3)CC2)c1	-2	5	50*	1	0
CCCOc1ccc(S(=O)(=O)NCCN2CCOCC2)c2ccccc12	1	199*	.	-2	-1
C[C@@H]1CN([C@@H](C)CO)C(=O)c2cc(NS(=O)(=O)c3ccc(Cl)cc3)ccc2O[C@@H](C)CCCCO[C@@H]1CN(C)C(=O)CCCN(C)C	.	6[16.7 µM]	.	.	.
COc1cc(OC)c(N(C)S(=O)(=O)c2cccc(C(=O)OCC(=O)N3CCOCC3)c2)cc1Cl	-2	-6	32*	-2	7
COc1ccc(CC(=O)OCC(=O)c2ccc[nH]2)cc1	-4	1	2	0	-2
CC#CC[N+](C)(CC#CC)CC(=O)c1ccccc1	3	.	58*	1	1
COc1ccc(CCNc2nc(-c3ccccn3)cs2)cc1OC	2	9	49*	-1	-2
COc1ccc(C(C)(C)C)cc1NS(=O)(=O)c1cccc2cccnc12	-1	117*	-4	-2	-1
C[C@H](CO)N1C[C@H](C)[C@H](CN(C)C(=O)Nc2ccc(F)cc2)Oc2cc(/C=C/c3ccccc3)ccc2S1(=O)=O	.	1[16.7 µM]	.	.	.
COc1ccc(C)cc1NC(=O)CNC(c1ccccc1)c1ccc(C)cc1 (configuration not stated)	-3	1	-1	-1	-1
c1ccc(CN2CCCC3(CCCN(Cc4nc(COc5ccccc5)no4)C3)C2)cc1 (configuration not stated)	1	.	52*	0	-1
CN1C(=O)c2cc(NC(=O)Cc3ccccc3)ccc2OC[C@@H]2O[C@@H](CC(=O)NCC3CC3)CC[C@@H]21	.	183*[16.7 µM]	.	.	.
Cc1ccc(-c2nn(CC(=O)NCc3cc(-c4nn(C)c(=O)c5ccccc45)ccc3C)c(=O)c3ccccc23)cc1	-4	-13	40*	1	.
CCc1ccc(NS(=O)(=O)c2ccc(OC)c3ncccc23)cc1	-3	173*	1	1	0
Cc1nc(/C(N)=N/OC(=O)c2cccc(Cl)c2)c(C(F)(F)F)o1	-2	2	.	0	-2
CCOc1ccc2nc(Cl)c(C3CC(c4ccco4)=NN3S(C)(=O)=O)cc2c1 (configuration not stated)	-3	-3	4	0	-1
COc1ccc(NC(=O)Cc2cccc(F)c2)cc1S(=O)(=O)Nc1ccccc1Cl	-2	332*	-10	-2	-2
C[C@@H]1CN([C@@H](C)CO)C(=O)c2cc(NS(=O)(=O)c3ccccc3)ccc2O[C@H]1CN(C)S(C)(=O)=O	.	-2[16.7 µM]	.	.	.
O=C(N=C1SC2CS(=O)(=O)CC2N1c1ccccc1)C1CC1 (configuration not stated)	-4	-7	-2	0	-1
COc1ccccc1-n1cc(-c2ccccc2)c2c(=S)nc[nH]c21	2	0	77*	0	-1
CC(=O)Nc1ccc(N2C(=O)c3cccc4c(O)ccc(c34)C2=O)cc1	2	.	0	36	-1
COc1ccccc1CN1C[C@H](C)[C@H](OC)CN(C)C(=O)c2ccc(NC(C)=O)cc2OC[C@H]1C	.	9[16.7 µM]	.	.	.
CC/C(=N\NS(=O)(=O)c1ccc(C)cc1)c1ccco1	-6	16	36*	-1	.
O=C(OCc1ccccc1Cl)c1ccccc1C(=O)c1ccccc1	-9	137*	-2	0	-3
SMILES	Keap1 Nrf2 FP	miR-122 sensor	CAL PDZ FP-1	LANA DNA inh	CAL PDZ FP-2
Cc1c(C(=O)N2CCCCC2)oc2ccc(Br)cc12	-4	-1	14	1	-1
C[C@H]1CN([C@@H](C)CO)C(=O)c2cc(-c3cccc(F)c3)cnc2O[C@H]1CN(C)C(=O)C1CCCCC1	.	-3[16.7 µM]	.	.	.
COC(=O)C[C@H]1C=C[C@@H](C(C(=O)OC)C(=O)OC)CN1C(C)=O	2	-1	91*	0	-1
COc1ccc(NC(=O)C[C@H]2CC[C@H]3[C@@H](COc4ccc(NC(C)=O)cc4C(=O)N3C)O2)cc1	.	0[16.7 µM]	.	.	.
COc1ccc(-n2nc(C(=O)NCC(=O)O)c3ccccc3c2=O)cc1	-4	0	1	0	0
CCCC(=O)N1CCN(c2ccc(NC(=S)NC(=O)c3cccc(C)c3)cc2)CC1	1	.	75*	-2	-1
COC(=O)C1=CO[C@@H](C)[C@H]2CN3CCc4c([nH]c5ccccc45)[C@@H]3C[C@H]12	-2	3	-2	2	1
Cc1cc(Cl)c(S(=O)(=O)Nc2ccc3c(c2)OCO3)cc1OCC(=O)NC1CCCCC1	5	94*	-2	0	-1
COc1ccc(CN2CCC(n3nccc3NC(=O)C3CC3)CC2)c(OC)c1OC	-3	-8	71*	0	0
O=C(Nc1ccc2c(c1)[C@H]1C[C@@H](CC(=O)N3CCc4ccccc4C3)O[C@H](CO)[C@H]1O2)C1CCOCC1	.	0[16.7 µM]	.	.	.
Cc1cc(CN(C)C(=O)c2cc(COc3ccc4ncccc4c3)on2)on1	0	-35	76*	2	-2
COc1ccc(CNc2nc3nc(-c4ccccc4)cc(=O)n3[nH]2)cc1OC	2	-1	40*	0	-1
CCN(CC)c1ccc(N2C(=O)c3ccccc3C2=O)cc1	-5	2	102*	0	.
Fc1ccc(Cn2c(-c3cscn3)nc3ccccc32)c(Cl)c1	0	-6	-4	0	.
COc1ccc(NC(C)=O)cc1NC(C)C(=O)Nc1cccc(S(=O)(=O)N2CCOCC2)c1 (configuration not stated)	-3	-1	-2	-1	1
O=C1C=C(c2ccccc2)C(c2ccccc2)C1 (configuration not stated)	-1	-4	.	1	48*
C[C@@H]1CN([C@H](C)CO)C(=O)c2cc(-c3ccc(C(=O)N(C)C)cc3)cnc2O[C@@H]1CN(C)C	.	14[16.7 µM]	.	.	.
COc1ccc(S(=O)(=O)N2CCN(C(=O)c3ccco3)CC2)c(C)c1C	-1	-8	75*	-13	7
CCOCc1nnc(NC(=O)C2CC(=O)N(CCc3ccc(F)cc3)C2)s1 (configuration not stated)	0	.	-5	1	-3
CCCCn1c(=O)[nH]c2nc3cc(NC(C)=O)ccc3nc2c1=O	-5	0	.	4	0
